CHO parental Ca: counter-screen for OX1R antagonists: effect in parental CHO cells; inhibition, % at 5.6 µM; hit rate 0.63% among 330,000; AID 463079; parental CHO-K1, ATP-induced calcium, Fluo-8 fluorescence;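 active = inhibition above that plate's mean sample inhibition plus 3 SD, cut at about 26% in these data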;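 also: 0% = ATP-challenged DMSO wells and 100% = DMSO wells without ATP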
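Test system: untransfected parental CHO cell line; also added: ATP stimulus; dosing: 5.6 µM, single dose; signal: calcium-sensitive Fluo-8 fluorescence; measure: percent inhibition of ATP-evoked calcium rise, normalized to controls; benchmarks: low control ATP plus DMSO, high control DMSO only; replication: one well per compound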
OX1R antag-1: OX1R (human) antagonism; O43613; OX1R-expressing cells, FRET antagonist read-out; inhibition, % at 6.6 µM; hit rate 1.8% among 330,000; AID 485270; in the data active = inhibition mostly above about 38%, no sharp cut-off; inactive = mostly below about 40%;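 also: 0% = agonist challenge alone and 100% = reference antagonist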
OX1R antag-2: blocks the human orexin 1 receptor; inhibition, % at 5 µM; hit rate 0.43% among 330,000; AID 434989; CHO/OX1R cells, Fluo-8 calcium fluorescence, orexin A; O43613;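 active = inhibition above its plate's threshold, mean inhibition of all tested compounds on the plate plus 3 SD, cut at about 37% in these data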;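 also: 0% = orexin A challenge wells and 100% = SB-334867-A antagonist wells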
TAAR1 agonist: agonists of human TAAR1; Q96RJ0; hit rate 0.99% among 360,000; CHO RD-HGA16 TAAR1, Fluo-8 calcium fluorescence; vehicle wells 0%, saturating PEA agonist 100%; activation, % at 3 µM;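 active = activation above the mean activation of all test compounds in the run plus 3 SD, cut at about 38% in these data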
Target sequence (Q96RJ0 whole entry, looked up): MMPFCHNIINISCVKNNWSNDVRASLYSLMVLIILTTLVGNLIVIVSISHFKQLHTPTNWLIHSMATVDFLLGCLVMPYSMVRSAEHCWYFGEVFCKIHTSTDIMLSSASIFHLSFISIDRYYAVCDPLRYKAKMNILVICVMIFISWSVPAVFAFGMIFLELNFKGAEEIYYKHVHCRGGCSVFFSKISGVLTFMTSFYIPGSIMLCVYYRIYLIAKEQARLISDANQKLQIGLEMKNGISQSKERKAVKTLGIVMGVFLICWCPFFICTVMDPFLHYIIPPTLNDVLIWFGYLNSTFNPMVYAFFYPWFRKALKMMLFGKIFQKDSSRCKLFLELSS
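test system = CHO RD-HGA16 cells carrying human TAAR1 plus Gα16 | schedule = 17-24 h seeding, 75 min 37 °C dye, 30 min RT | compound dosing = 3 µM single concentration | control set = DMSO and PEA EC100 | replicates = n 1 | signal = Fluo-8 fluorescence, 5 s baseline then 140 s kinetic read | measure = percent activation vs PEA EC100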
TAAR1 antagonist: human TAAR1 antagonism. Q96RJ0. AID 624466. CHO RD-HGA16 TAAR1, Fluo-8 calcium fluorescence, antagonist. hit rate 1.5% among 360,000. inhibition, % at 3 µM;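 active = inhibition above a per-plate cutoff, the mean inhibition of test compounds on that plate plus 3 SD, cut at about 49% in these data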;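 also: 0% = DMSO plus EC80 beta-PEA response and 100% = DMSO alone without agonist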
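Material: RD-HGA16 CHO cells with stable hTAAR1 and Gα16; Dosing: single nominal final test compound concentration of 3 µM; Schedule: seeding 17-24 h prior, 75-min 37 °C, 30-min RT dye loading; Detection: kinetic Fluo-8 calcium fluorescence measurement; Measure: % inhibition from peak post-agonist over basal fluorescence ratio; Benchmarks: vehicle and agonist controls.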
nonsel antag count: counter-screen for TAAR1 antagonists: nonselective antagonists. inhibition, % at 3 µM. counterscreen cell line, calcium fluorescence, antagonist mode. shares compounds with TAAR1 antagonist. hit rate 77% among 2,400; in the data active = inhibition above about 22%;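 also: CHO-Ga16 host cells stimulated with ATP at an EC80 level; 0% = agonist EC80 plus vehicle and 100% = vehicle without agonist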
TAAR1 antag conf: confirmation of human TAAR1 antagonists | shares compounds with TAAR1 antagonist | AID 651785 | inhibition, % at 3 µM | hit rate 40% among 2,400 | TAAR1-expressing cells, fluorescence antagonist read-out; in the data active = inhibition above about 49%;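 also: CHO-Ga16 host cells challenged with agonist PEA near its EC80; 0% = agonist at EC80 plus vehicle and 100% = vehicle with no agonist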
Ga16 nonsel ag: nonselective Ga16 agonism, counter-screen. hit rate 18% among 2,400. AID 651953. Ga16-expressing cells, calcium fluorescence, agonist counterscreen. shares compounds with TAAR1 antagonist. activation, % at 3 µM; in the data active = activation above about 12%;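 also: 0% = vehicle wells and 100% = saturating stimulus response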
TAAR1 ag count: activates human TAAR1 in antagonist counter-screen. shares compounds with TAAR1 antagonist. hTAAR1 cell line, fluorescence activation, agonist mode. activation, % at 3 µM. hit rate 2% among 2,400; in the data active = activation above about 37%;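 also: CHO cells stably expressing TAAR1 with calcium dye readout; 0% = DMSO vehicle and 100% = full agonist response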
* hit, by the source's call; nt = no result given. A selection: hits, their analogues and other compounds. The true share with any hit is near 3.9%.

SMILES	CHO parental Ca	OX1R antag-1	OX1R antag-2	TAAR1 agonist	TAAR1 antagonist	nonsel antag count	TAAR1 antag conf	Ga16 nonsel ag	TAAR1 ag count
CC(=O)Nc1ccc(SCC(=O)c2c(N)n(Cc3ccccc3)c(=O)n(C)c2=O)cc1	4	4	-14	20	77*	30*	44	13*	14
Nc1cc(Cl)ccc1C(=O)OCC(=O)N1CCCC1	-4	-9	-13	1	-12	nt	nt	nt	nt
N#Cc1ccccc1N=C1CCCN1Cc1ccccc1	-2	34	-17	4	-12	nt	nt	nt	nt
Cn1c2ccccc2c(=O)c2ccc(C#CC3(O)CCCCC3)cc21	-13	51	-2	20	71*	38*	55*	11	9
O=[N+]([O-])c1ccc2c(c1)C(N1CCN(CCO)CC1)Cc1ccc(F)cc1S2 (stereo unspecified)	nt	nt	nt	33	16	nt	nt	nt	nt
O=C(CCNC(=O)c1ccc([N+](=O)[O-])cc1)Nc1ccc(Cl)c(S(=O)(=O)N2CCOCC2)c1	2	7	-8	0	102*	-3	-12	3	3
COc1ccc(C(=O)N/C(=C\c2cn(S(=O)(=O)N(C)C)c3ccccc23)C(=O)N2CCCC2)cc1	nt	nt	nt	6	-3	nt	nt	nt	nt
COc1cc(C(=O)NCCOc2ccc(Cl)cc2)ccc1OCc1c(C)noc1C	-10	0	-3	10	23	nt	nt	nt	nt
Cc1ccccc1CN1CCc2c(OCC(=O)N3CCCc4ccccc43)cccc2C1=O	-2	28	12	12	72*	41*	54*	11	8
O=C(c1cc(-c2cccnc2)nc2ccc(Br)cc12)N1CCN(c2ncccn2)CC1	-27	20	-30	20	51*	34*	57*	10	12
COC(=O)c1ccccc1-c1ccc(/C=N/Nc2nc(N3CCCC3)nc(N3CCCC3)n2)o1	-29	27	-25	10	69*	17	38	4	2
Cc1ccc(CNC(=O)CC2(CC3=NS(=O)(=O)c4ccccc4N3)CCCC2)cc1	-6	13	-11	12	66*	32*	51*	11	19
Cc1ccc(S(=O)(=O)N2[C@H](c3cccc(Cl)c3)CC(=O)[C@@H]3CN(S(=O)(=O)c4ccccc4C)[C@H](c4ccc(Cl)cc4)C[C@@H]32)cc1	nt	nt	nt	1	2	nt	nt	nt	nt
CN(CCCS(=O)(=O)[O-])c1ccc(/C=C/c2ccc3ccccc3[n+]2C)cc1	nt	nt	nt	2	-14	nt	nt	nt	nt
CN(C(=O)c1ccc2c(c1)SC1=NS(=O)(=O)CCN12)C(c1ccccc1)c1ccccc1	-13	12	-18	21	69*	31*	53*	8	9
Cc1cc(C(=O)CN2C(=O)C(=O)N(Cc3ccccc3)C2=O)c(C)n1Cc1ccccc1	2	5	9	7	18	nt	nt	nt	nt
O=C(N/N=C/c1cccc(OC(=O)c2cccc(Br)c2)c1)c1ccncc1	-19	6	-13	13	58*	26*	48	15*	27
O=C(CCN1CCCCC1)NCC1OCCc2ccccc21 (stereo unspecified)	-3	5	-6	4	-2	nt	nt	nt	nt
CCC1SC2=NC(C)=C(C(=O)OC)C(c3cccs3)N2C1=O (stereo unspecified)	-19	27	-34	5	-1	nt	nt	nt	nt
COc1ccc(Cn2cc(CN3[C@@H](c4ccccc4)COc4cc(Br)ccc4S3(=O)=O)nn2)cc1	nt	nt	nt	2	-22	nt	nt	nt	nt
COc1cccc(C(=O)Nc2ccc(C(=O)c3ccccc3)cc2)c1	9	40	19	7	67*	32*	41	8	2
O=C(CCC1CCCC1)NC1CCCCC1	-1	25	-9	15	4	nt	nt	nt	nt
COc1ccc(-c2noc(CCC(=O)Nc3ccc(C)c(C)c3)n2)cc1	-1	16	21	4	-5	nt	nt	nt	nt
O=C(NCc1cccnc1)c1cn(-c2ccccc2)nc1-c1ccccc1	-10	3	-12	6	20	nt	nt	nt	nt
CSc1ccc(CCNC(=O)c2nn(C)c3c2CS(=O)(=O)c2ccccc2-3)cc1	-2	18	-6	8	61*	34*	50*	8	8
SMILES	CHO parental Ca	OX1R antag-1	OX1R antag-2	TAAR1 agonist	TAAR1 antagonist	nonsel antag count	TAAR1 antag conf	Ga16 nonsel ag	TAAR1 ag count
COc1ccc(-c2csc(N3CCN(c4cc(C)nc5ccccc45)CC3)n2)cc1OC	-29	29	-37	7	60*	27*	43	6	7
CCCCCc1ccc(C(=O)CCC(=O)OCC(=O)N(CC)c2c(N)n(Cc3ccccc3)c(=O)[nH]c2=O)cc1	nt	nt	nt	0	4	nt	nt	nt	nt
O=[N+]([O-])c1cc(-c2csc(NCCc3nc4cc(C(F)(F)F)ccc4n3CCCO)n2)ccc1Cl	-6	23	-19	1	4	nt	nt	nt	nt
O=C(Nc1ccc(N2CCOCC2)c(Cl)c1)c1ccc(F)cc1	-11	11	-12	14	63*	18	29	10	8
Cc1ccc(-c2ccc(/C=N/N3C(=O)C4C5C=CC(C6CC56)C4C3=O)o2)c([N+](=O)[O-])c1 (stereo unspecified)	-11	39	-11	10	58*	33*	43	10	7
C=C(C)COc1ccc(-c2[nH]ncc2-c2ccccc2)c(O)c1	-3	1	13	20	60*	-1	9	1	12
Cc1cc(-c2nc3cccnc3s2)ccc1NS(=O)(=O)c1cccs1	-12	12	8	0	63*	16	34	3	0
O=c1[nH]cc(CCCc2ccccc2)c(=O)[nH]1	nt	nt	nt	0	7	nt	nt	nt	nt
c1cncc(-c2nc3ccccc3o2)c1	-10	10	-10	1	-11	nt	nt	nt	nt
CCN1C(=O)C(CC(=O)Nc2ccc(OC)cc2)N(CCc2ccc(F)cc2)C1=S (stereo unspecified)	-2	6	-8	11	69*	42*	59*	13*	12
Nc1cccnc1Oc1ccc(F)cc1	-11	12	-1	1	-20	nt	nt	nt	nt
CC1(C)NC(=O)NC2(C)NC(=O)NC(C)(C)C12 (stereo unspecified)	-3	-4	-8	12	1	nt	nt	nt	nt
